ChEMBL document CHEMBL1133253, “Improved antibacterial activities of coumarin antibiotics bearing 5',5'-dialkylnoviose: biological activity of RU79115” (Bioorg Med Chem Lett, 2000)
In brackets after ≈: the same amount, converted by molar mass.

Key:
Enterococcus [1] = assay: Minimum inhibitory concentration evaluated against enterococci species resistant to vancomycin [65]*; assay type: functional
Streptococcus sp. [2] = assay: In vitro anti-streptococcal activity against Streptococci species (viridans) [25]* expressed as geometric mean; assay type: functional
Mus musculus [3] = assay: Protective dose of subcutaneously administered compound against intraperitoneally-induced septicaemia model (Staphylococcus aureus GR56 strain resistant to oxacillin) in murine; assay type: functional; details: sc, read-out: PD50
In short: (§1)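 Murine septicaemia was induced by intraperitoneal infection, and the compound was given subcutaneously. PD50 was derived by probit analysis.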

Mus musculus [4] = assay: Minimum inhibitory concentration of the subcutaneously administered compound evaluated against vancomycin resistant Enterococci faecium D3HM4 strain in mice (po); assay type: functional
Mus musculus [5] = assay: Minimum inhibitory concentration of the subcutaneously administered compound evaluated against vancomycin resistant Enterococci faecium D3AP9 strain in mice (po); assay type: functional
Mus musculus [6] = assay: Minimum inhibitory concentration of the subcutaneously administered compound evaluated against Streptococcus pyogenes A1UC1 strain in mice (po); assay type: functional
Staphylococcus sp. [7] = assay: Minimum inhibitory concentration evaluated against Staphylococcus species resistant to oxacillin [66]*; assay type: functional
In short: (§2)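 Two-fold agar dilution MIC, in µg/mL, against Staphylococcus panels grouped by resistance phenotype (oxacillin and/or ofloxacin resistant). Per-panel values are reported as the geometric mean and MIC90 across strains; the strain count per panel is given in brackets.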

Streptococcus sp. [8] = assay: In vitro anti-streptococcal activity against Streptococci species [38]* expressed as geometric mean; assay type: functional
Staphylococcus sp. [9] = assay: Minimum inhibitory concentration evaluated against Staphylococcus species resistant to ofloxacin [59]*; assay type: functional; in short: as §2
Enterococcus [10] = assay: In vitro anti-enterococcal activity against enterococci species resistant to vancomycin and teicoplanin [17]* expressed as geometric mean; assay type: functional
Mus musculus [11] = assay: Minimum inhibitory concentration of the subcutaneously administered compound evaluated against Staphylococcus aureus HT-18 strain in mice (SC); assay type: functional
Mus musculus [12] = assay: Protective dose of subcutaneously administered compound against intraperitoneally-induced septicaemia model (vancomycin resistant Enterococci faecium D3AP9 strain ) in murine; assay type: functional; details: sc, read-out: PD50; in short: as §1
[13] = Minimum inhibitory concentration evaluated against pneumococci resistant to penicillin [29]*; assay type: functional
Mus musculus [14] = assay: Protective dose of subcutaneously administered compound against intraperitoneally-induced septicaemia model (Staphylococcus aureus HT18) in murine; assay type: functional; details: sc, read-out: PD50; in short: as §1
Mus musculus [15] = assay: Protective dose of subcutaneously administered compound against intraperitoneally-induced septicaemia model (vancomycin resistant Enterococci faecium D3HM4 strain ) in murine; assay type: functional; details: sc, read-out: PD50; in short: as §1
Streptococcus sp. [16] = assay: Minimum inhibitory concentration evaluated against Streptococci species (viridans) [25]*; assay type: functional
Mus musculus [17] = assay: Protective dose of subcutaneously administered compound against intraperitoneally-induced septicaemia model (Enterococci faecalis D2HT6 strain) in murine; assay type: functional; details: sc, read-out: PD50; in short: as §1
Staphylococcus sp. [18] = assay: Minimum inhibitory concentration evaluated against Staphylococcus species resistant to oxacillin and ofloxacin [47]*; assay type: functional; in short: as §2
Mus musculus [19] = assay: Minimum inhibitory concentration of the subcutaneously administered compound evaluated against vancomycin resistant Enterococci faecium D3HM3 strain in mice (po); assay type: functional
Mus musculus [20] = assay: Protective dose of subcutaneously administered compound against intraperitoneally-induced septicaemia model ([…] B1HT3 strain) in murine; assay type: functional; details: sc, read-out: PD50; in short: as §1
Streptococcus sp. [21] = assay: Minimum inhibitory concentration evaluated against Streptococci species [38]*; assay type: functional
Mus musculus [22] = assay: Minimum inhibitory concentration of the subcutaneously administered compound evaluated against Staphylococcus aureus GR56 strain resistant to oxacillin in mice (sc)
Enterococcus [23] = assay: In vitro anti-enterococcal activity against enterococci species resistant to vancomycin [65]* expressed as geometric mean; assay type: functional
Mus musculus [24] = assay: Minimum inhibitory concentration of the subcutaneously administered compound evaluated against Enterococci faecium D3HT7 strain in mice (po); assay type: functional
Mus musculus [25] = assay: Minimum inhibitory concentration of the subcutaneously administered compound evaluated against Enterococci faecalis D2HT6 strain in mice; assay type: functional
Mus musculus [26] = assay: Protective dose of subcutaneously administered compound against intraperitoneally-induced septicaemia model (Streptococcus pyogenes A1UC1 strain) in murine; assay type: functional; details: sc, read-out: PD50; in short: as §1
pneumococci = assay: In vitro anti-streptococcal activity against pneumococci resistant to penicillin [29]* expressed as geometric mean; assay type: functional
Enterococcus [27] = assay: In vitro anti-enterococcal activity against enterococci species susceptible to vancomycin [26]* expressed as geometric mean; assay type: functional
Mus musculus [28] = assay: Protective dose of subcutaneously administered compound against intraperitoneally-induced septicaemia model (vancomycin resistant Enterococci faecium D3HM3 strain ) in murine; assay type: functional; details: sc, read-out: PD50; in short: as §1
Enterococcus [29] = assay: Minimum inhibitory concentration evaluated against enterococci species resistant to vancomycin and teicoplanin [17]*; assay type: functional
Staphylococcus sp. [30] = assay: Minimum inhibitory concentration evaluated against Staphylococcus species [91]*; assay type: functional; in short: as §2
Mus musculus [31] = assay: Minimum inhibitory concentration of the subcutaneously administered compound evaluated against vancomycin resistant Enterococci faecium D3HT12 strain in mice (po); assay type: functional
Mus musculus [32] = assay: Minimum inhibitory concentration of the subcutaneously administered compound evaluated against […] B1HT3 strain in mice (po); assay type: functional
Mus musculus [33] = assay: Protective dose of subcutaneously administered compound against intraperitoneally-induced septicaemia model (vancomycin resistant Enterococci faecium D3HT12 strain ) in murine; assay type: functional; details: sc, read-out: PD50; in short: as §1
Enterococcus [34] = assay: Minimum inhibitory concentration evaluated against enterococci species susceptible to vancomycin [26]*; assay type: functional
Mus musculus [35] = assay: Protective dose of subcutaneously administered compound against intraperitoneally-induced septicaemia model (Enterococci faecium D3HT7 strain ) in murine; assay type: functional; details: sc, read-out: PD50; in short: as §1

CN[C@H](CC(C)C)C(=O)N[C@H]1C(=O)N[C@@H](CC(N)=O)C(=O)N[C@H]2C(=O)N[C@H]3C(=O)N[C@H](C(=O)N[C@H](C(=O)O)c4cc(O)cc(O)c4-c4cc3ccc4O)[C@H](O)c3ccc(c(Cl)c3)Oc3cc2cc(c3O[C@@H]2O[C@H](CO)[C@@H](O)[C@H](O)[C@H]2O[C@H]2C[C@](C)(N)[C@H](O)[C@H](C)O2)Oc2ccc(cc2Cl)[C@H]1O [VANCOMYCIN] showed an MIC90 (Enterococcus [1]) of over 20 µg/mL, a GM (Streptococcus sp. [2]) of 0.4 and an ED50 (Mus musculus [3]) of 4 mg/kg. The MIC (Mus musculus [4]) was over 40 µg/mL, the MIC (Mus musculus [5]) was over 40 µg/mL and the MIC (Mus musculus [6]) was 0.6 µg/mL (≈ 0.414 µM). It also gave an MIC90 (Staphylococcus sp. [7]) of 2.5 µg/mL (≈ 1.73 µM), a GM (Streptococcus sp. [8]) of 0.35 and an MIC90 (Staphylococcus sp. [9]) of 2.5 µg/mL (≈ 1.73 µM). The GM (Enterococcus [10]) was 36.9, the MIC (Mus musculus [11]) was 1.2 µg/mL (≈ 0.828 µM) and the ED50 (Mus musculus [12]) was over 50 mg/kg. For the same compound, the MIC90 [13] was 0.3 µg/mL (≈ 0.207 µM), the ED50 (Mus musculus [14]) was 7.8 mg/kg and the ED50 (Mus musculus [15]) was over 50 mg/kg. It also gave an MIC90 (Streptococcus sp. [16]) of 0.6 µg/mL (≈ 0.414 µM), an ED50 (Mus musculus [17]) of 16.7 mg/kg and an MIC90 (Staphylococcus sp. [18]) of 2.5 µg/mL (≈ 1.73 µM). It also gave an MIC (Mus musculus [19]) of over 40 µg/mL, an ED50 (Mus musculus [20]) of 17.2 mg/kg and an MIC90 (Streptococcus sp. [21]) of 0.6 µg/mL (≈ 0.414 µM). The MIC (Mus musculus [22]) was 1.2 µg/mL (≈ 0.828 µM), the GM (Enterococcus [23]) was 23.7 and the MIC (Mus musculus [24]) was 2.5 µg/mL (≈ 1.73 µM). For the same compound, the MIC (Mus musculus [25]) was 2.5 µg/mL (≈ 1.73 µM), the ED50 (Mus musculus [26]) was under 1.5 mg/kg and the GM (pneumococci) was 0.24. It also gave a GM (Enterococcus [27]) of 0.75, an ED50 (Mus musculus [28]) of over 50 mg/kg and an MIC90 (Enterococcus [29]) of over 20 µg/mL. The MIC90 (Staphylococcus sp. [30]) was 2.5 µg/mL (≈ 1.73 µM), the MIC (Mus musculus [31]) was over 40 µg/mL and the MIC (Mus musculus [32]) was 0.3 µg/mL (≈ 0.207 µM). It also gave an ED50 (Mus musculus [33]) of over 50 mg/kg, an MIC90 (Enterococcus [34]) of 0.6 µg/mL (≈ 0.414 µM) and an ED50 (Mus musculus [35]) of 8.7 mg/kg.
